Key:
[1] = biological target: T1, Uridine phosphorylase 1 (Mus musculus, UniProt P52624); assay: Inhibition of uridine phosphorylase (UrdPase) from murine liver.
Method in brief: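 Murine liver UrdPase; uridine converted to uracil over 30 min at 37 °C, with enzyme set to give 10% conversion uninhibited. Stopped by 1 min at 100 °C. Uridine and uracil separated by TLC (chloroform:methanol:acetic acid 90:5:5).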

[2] = biological target: T1, Uridine phosphorylase 1; assay: The compound was tested for inhibition of uridine phosphorylase (UrdPase) from murine liver Value refers to activity for apparent Ki value
[3] = biological target: Uridine phosphorylase 1 (Mus musculus) (UniProt P52624); assay: The compound was tested for inhibition of uridine phosphorylase (UrdPase) from murine liver at 10 uM of concentration
Sequence of Uridine phosphorylase 1 (Mus musculus) (P52624 whole entry, looked up): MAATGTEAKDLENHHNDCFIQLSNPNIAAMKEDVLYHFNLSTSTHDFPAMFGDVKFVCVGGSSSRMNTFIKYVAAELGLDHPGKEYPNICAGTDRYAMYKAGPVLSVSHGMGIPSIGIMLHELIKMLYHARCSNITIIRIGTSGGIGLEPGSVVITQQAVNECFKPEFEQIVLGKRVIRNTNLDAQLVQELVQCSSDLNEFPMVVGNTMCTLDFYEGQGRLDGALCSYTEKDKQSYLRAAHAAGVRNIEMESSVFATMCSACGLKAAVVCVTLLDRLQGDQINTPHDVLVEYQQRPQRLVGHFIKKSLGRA

[4] = biological target: Uridine phosphorylase 1 (Mus musculus) (UniProt P52624); assay: The compound was tested for inhibition of uridine phosphorylase (UrdPase) from murine liver at 5 uM of concentration

T1 sequence (P52624 whole entry): as the sequence (P52624 whole entry, looked up) above

Row | IC50 [1] [µM] | Structure (SMILES) | other results
1 | 129 | COc1ccc(Cc2c[nH]c(=O)[nH]c2=O)cc1OC | 
2 | 0.047 | CCCOc1cccc(Cc2cn(COCCO)c(=O)[nH]c2=O)c1 | 
3 | 13 | O=c1[nH]cc(Cc2cccc(OCCCC(F)(F)F)c2)c(=O)[nH]1 | 
4 | 5.9 | O=c1[nH]cc(Cc2ccc([N+](=O)[O-])cc2)c(=O)[nH]1 | 
5 | 13.6 | O=c1[nH]cc(Cc2ccc3c(c2)OCO3)c(=O)[nH]1 | 
6 |  | COc1cccc(Cc2cn(COCCO)c(=O)[nH]c2=O)c1 | Ki [2]: 1.86 µM
7 | 66.5 | COc1ccc(Cc2cnc(O)nc2O)cc1 | 
8 |  | Oc1ncc(Cc2ccc(C(F)(F)F)cc2)c(O)n1 | inhibition [3]: 16%
9 |  | Oc1ncc(Cc2cccc(OCc3ccccc3)c2)c(O)n1 | inhibition [4]: 15%
